These results are taken from ChEMBL document CHEMBL2163279, “Discovery of novel small molecule inhibitors of dengue viral NS2B-NS3 protease using virtual screening and scaffold hopping” (J Med Chem, 2012).

In series [1] the test system is dengue virus type 2. Nature of the series: Inhibition of Dengue virus 2 NS2B-NS3 protease at 100 uM preincubated for 15 mins before Dabcyl- Lys-Gln-Arg-Arg-Gly-Arg-Ile-Glu-Edans substrate addition by fluorimetric assay.
Series [2] can be described thus: (§1) Inhibition of Dengue virus 2 NS2B-NS3 protease preincubated for 15 mins before Dabcyl- Lys-Gln-Arg-Arg-Gly-Arg-Ile-Glu-Edans substrate addition by fluorimetric assay. More on the design: species or system dengue virus type 2.
Series [3] deals with dengue virus type 2. Nature of the series: Antiviral activity against Dengue virus 2 infected in BHK-D2RepT cells assessed as reduction in viral replication incubated for 48 hrs by luciferase reporter replicon-based assay. In kind it is functional, organism-based. Summed up: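 Cells used were BHK-D2RepT: BHK carrying a DENV-2 (New Guinea C) firefly-luciferase replicon, maintained in DMEM/10% FBS/200 μg/mL G418. Seeded at 5×10⁴ cells/well for 24 h, then exposed to compound for 48 h (DMSO <0.2%). Medium was replaced before the Bright-Glo luciferase read. Triplicate wells with six control wells. IC50 is the concentration giving 50% of control luciferase signal; mean of three independent experiments.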
A general note: In a reporter assay the amount or activity of a reporter protein is the signal.

The nature of series [4]: Selectivity index, ratio of CC50 for BHK cells to IC50 for Dengue virus 2 infected in BHK-D2RepT cells. In kind it is functional. In a few lines:
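Selectivity index = CC50 / IC50. CC50 is from the 48 h MTT assay in nontransfected BHK cells; IC50 is from the 48 h luciferase read in BHK-D2RepT replicon cells, 96-well format.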

Series [5] in a line: Cytotoxicity against BHK cells incubated for 48 hrs by MTT assay. In kind it is cell-based, Mesocricetus auratus. Conditions: hamster. Summed up: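 Nontransfected BHK cells, about 5×10⁴ per well, were treated the next day with various compound concentrations for 48 h. Viability was measured by MTT. CC50 is the concentration giving 50% of control cell number; mean of three independent experiments.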
For orientation: Tetrazolium dyes change colour on reduction, which living cells bring about.

For series [6], the system named is dengue virus type 2. The series is described as §1.
In series [7] the test system is dengue virus type 2. The experiment in a line: Inhibition of Dengue virus 2 NS2B-NS3 protease at 25 uM preincubated for 15 mins before substrate addition.
Series [8] has as its system dengue virus type 2. Nature of the series: Inhibition of Dengue virus 2 NS2B-NS3 protease at 12.5 uM preincubated for 15 mins before substrate addition.
Series [9] concerns dengue virus type 2. The experiment in a line: Inhibition of Dengue virus 2 NS2B-NS3 protease at 50 uM preincubated for 15 mins before substrate addition.

A value given as a limit tells only on which side of the number the result lay.

Take `O=C(NCCCc1ccccc1)c1cc(/C=N/Nc2cccc(Cl)c2)nc2ccccc12`: the inhibition in the series with dengue virus type 2 [1] is 32.1%. Also, in series [2], the IC50 was above 100 µM.
The like results for `NS(=O)(=O)c1ccc(N/N=C/c2cc(C(=O)NCCCCc3ccccc3)c3ccccc3n2)cc1` were, in that order, 29.4% and above 100 µM.
In the series with dengue virus type 2 [1], `CCOC(=O)c1cc(/C=N\NC(N)=S)c(O)c(/C=N\NC(N)=S)c1` returned an inhibition of 24.4%. The half-maximal inhibitory concentration (IC50) in [2] was above 100 µM.
As for `O=C(N/N=C\CCc1ccccc1)c1cc(/C=N/Nc2cccc(Br)c2)nc2ccccc12`, half-maximal inhibition in [2] (IC50) was put at 19.9 µM.
On to `CCNC(=S)N/N=C\c1cc(C(=O)OCC)cc(/C=N\NC(=S)NCC)c1O`, for which the inhibition in the series with dengue virus type 2 [1] came out at 28.2%. This compound also had a 50% inhibitory concentration (IC50) in series [2] above 100 µM.
Compound `O=C(CCCC(=O)/C(=C\c1ccc2c(c1)OCO2)CC(=O)c1ccccc1)OCCCl` returned an IC50 in [2] of 242 µM.
In series [2], `NS(=O)(=O)c1ccc(N/N=C/c2cc(C(=O)N/N=C\CCc3ccccc3)c3ccccc3n2)cc1` had an IC50 of 36 µM.
Consider `O=C(O)c1cccc(N/N=C/c2cc(C(=O)NCCCc3ccccc3)c3ccccc3n2)c1`, for which the half-maximal inhibitory concentration (IC50) with dengue virus type 2 [3] stood at 30.9 µM; in series [2], 41.2 µM. Further, the “Ratio CC50/IC50” value in series [4] is 2.1. This compound also had a CC50 at 48 h in [5] of 64.3 µM.
In turn, `CCOC(=O)c1cc(/C=N/NC(=O)c2ccc3c(c2)OCO3)c(O)c(/C=N/NC(=O)c2ccc3c(c2)OCO3)c1` gave an inhibition in the series with dengue virus type 2 [1] of 35.4%. The compound further showed an IC50 in series [2] above 100 µM.
Take `CCOC(=O)c1cc(/C=N/NC(=O)Nc2ccccc2)c(O)c(/C=N/NC(=O)Nc2ccccc2)c1`: in the series on dengue virus type 2 [1], the inhibition is 44.1%. This compound had an IC50 in [2] above 100 µM.
On to `CCOC(=O)c1cc(/C=N/Nc2nc3ccccc3[nH]2)c(O)c(/C=N/Nc2nc3ccccc3[nH]2)c1`, for which the IC50 with dengue virus type 2 [3] came out at 35.9 µM; in [2] it was 13.1 µM. For the same compound, in [4], the “Ratio CC50/IC50” value is 0.4. Moreover, the inhibition entry with dengue virus type 2 [6] was “Dose-dependent effect”. In series [5], this compound came in with a CC50 at 48 h of 12.6 µM.
In series [2], `NS(=O)(=O)c1ccc(N/N=C/c2cc(C(=O)N/N=C/c3cccc(O)c3)c3ccccc3n2)cc1` came in with a half-inhibitory concentration (IC50) of 7.83 µM.
In the series with dengue virus type 2 [1], `Oc1c(/C=N/Nc2nc3ccccc3[nH]2)cccc1/C=N/Nc1nc2ccccc2[nH]1` gave an inhibition of 31.9%. This compound gave a 50% inhibitory concentration (IC50) in series [2] above 100 µM.
In the case of `O=C(N/N=C\Cc1ccccc1)c1cc(/C=N/Nc2cccc(C(F)(F)F)c2)nc2ccccc12`, the concentration for half-maximal inhibition (IC50) was determined as 73.4 µM in the series on dengue virus type 2 [3] and 19.8 µM in [2]. Moreover, the “Ratio CC50/IC50” value in [4] came out at 0.2. In addition, in series [5], the CC50 at 48 h turned out to be 16.4 µM.
For `O=C(N/N=C\Cc1ccccc1)c1cc(/C=N/Nc2cccc(Br)c2)nc2ccccc12`, in that order: 24.7 µM, 9.45 µM, above 4.1 and above 100 µM.
The compound `O=C(NCCCCc1ccccc1)c1cc(/C=N/Nc2cccc(Br)c2)nc2ccccc12` returned an inhibition in the series with dengue virus type 2 [1] of 30.6%. For the same compound, in series [2], the IC50 is above 100 µM.
In the case of `O=C(N/N=C\C=C\c1ccccc1)c1cc(/C=N/Nc2cccc([N+](=O)[O-])c2)nc2ccccc12`, the IC50 in the series on dengue virus type 2 [3] came to 74.9 µM; in [2], 22 µM. For the same compound, the “Ratio CC50/IC50” value in [4] was 0.3. In addition, half-maximal cytotoxicity in [5] (CC50 at 48 h) was put at 25 µM.
`COc1ccc(-c2csc(N3N=C(c4ccc([N+](=O)[O-])cc4)/C(=N\Nc4ccc(C(N)=O)cc4)C3=O)n2)cc1` displayed a concentration for half-maximal inhibition (IC50) in [2] of 220 µM.
For the compound `NS(=O)(=O)c1ccc(N/N=C/c2cc(C(=O)N/N=C\C=C\c3ccccc3)c3ccccc3n2)cc1`, the inhibition is 37.1% with dengue virus type 2 [7], 21.4% with dengue virus type 2 [8], 63.3% in the series on dengue virus type 2 [9] and “Dose-dependent effect” with dengue virus type 2 [6]. Also, the IC50 in series [2] is 7.46 µM.
`NS(=O)(=O)c1ccc(N/N=C/c2cc(C(=O)N/N=C\Cc3ccccc3)c3ccccc3n2)cc1` showed an inhibition in the series on dengue virus type 2 [1] of 31.1%. For the same compound, the concentration for half-maximal inhibition (IC50) in series [2] was above 100 µM.
For `CCOC(=O)c1cc(/C=N/N2C(=O)c3ccccc3C2=O)c(O)c(/C=N/N2C(=O)c3ccccc3C2=O)c1`, in that order: 28% and above 100 µM.
In series [2], `O=C(N/N=C\C=C\c1ccccc1)c1cc(/C=N/Nc2cccc(Cl)c2)nc2ccccc12` showed a half-maximal inhibitory concentration (IC50) of 14.3 µM.
Regarding `CCOC(=O)c1cc(/C=N/Nc2ccc([N+](=O)[O-])cc2)c(O)c(/C=N/Nc2ccc([N+](=O)[O-])cc2)c1`, the IC50 in series [2] was 14.6 µM.
For the compound `O=C(NCCCc1ccccc1)c1cc(/C=N/Nc2cccc(Br)c2)nc2ccccc12`, the inhibition in the series on dengue virus type 2 [1] was 24.2%. The IC50 in series [2] is above 100 µM.
On to `CCOC(=O)c1cc(/C=N/Nc2nc3ccccc3[nH]2)cc(/C=N/Nc2nc3ccccc3[nH]2)c1`, for which, in series [2], the IC50 worked out at 29.5 µM.
In the case of `COc1cc(/C=C/C(=O)CC(=O)/C=C/c2ccc(O)c(OC)c2)ccc1O` [CURCUMIN], the concentration for half-maximal inhibition (IC50) in the series on dengue virus type 2 [3] was 4.2 µM. Moreover, the “Ratio CC50/IC50” value in series [4] was 3.5. This compound also registered a CC50 at 48 h in [5] of 14.8 µM.
The compound `O=C(N/N=C\C=C\c1ccccc1)c1cc(/C=N/Nc2cccc(C(F)(F)F)c2)nc2ccccc12` came in with an inhibition with dengue virus type 2 [1] of 27.4%. The IC50 in series [2] was above 100 µM.
For the compound `O=C(N/N=C\Cc1ccccc1)c1cc(/C=N/Nc2cccc(Cl)c2)nc2ccccc12`, the values for the 50% inhibitory concentration (IC50) (with dengue virus type 2 [3]; in [2]) were 61.3 µM and 28.1 µM, respectively. The “Ratio CC50/IC50” value in [4] is recorded as 0.3. Besides, the CC50 at 48 h in series [5] stood at 19.7 µM.
As to `O=C(O)c1cccc(N/N=C/c2cc(C(=O)NCCCCc3ccccc3)c3ccccc3n2)c1`, the IC50 in the series with dengue virus type 2 [3] turned out to be 11 µM; in [2], 35.3 µM. Also, the “Ratio CC50/IC50” value in series [4] was found to be 4.5. The compound further came in with a half-maximal cytotoxic concentration (CC50) at 48 h in series [5] of 49.7 µM.
On to `COc1c(C)c2c(c(O)c1C/C=C(\C)CCC(=O)O)C(=O)OC2` [MYCOPHENOLIC ACID], for which the IC50 in the series on dengue virus type 2 [3] amounted to 0.7 µM. In [4], the “Ratio CC50/IC50” value was 2.7. In series [5], the CC50 at 48 h worked out at 1.9 µM.
Turning to `CCOC(=O)c1cc(C)c(O)c(/C=N/Nc2nc3ccccc3[nH]2)c1`, in series [2], the midpoint of inhibition, the IC50, lay at 48.6 µM.
Still for that read-out and setting: to `O=C(N/N=C/CCc1ccccc1)c1cc(/C=N/Nc2cccc(Cl)c2)nc2ccccc12` belongs 29 µM.
As to `O=C(N/N=C\CCc1ccccc1)c1cc(/C=N/Nc2cccc(C(F)(F)F)c2)nc2ccccc12`, the inhibition in the series with dengue virus type 2 [1] is 20.9%. The same compound returned a half-maximal inhibitory concentration (IC50) in series [2] above 100 µM.
On to `CCOC(=O)c1cc(/C=N/Nc2ccc(C(C)C)cc2)c(O)c(/C=N/Nc2ccc(C(C)C)cc2)c1`, for which the values for the IC50 (in the series on dengue virus type 2 [3]; in series [2]) were 8 µM and 39.5 µM, respectively. Besides, in series [4], the “Ratio CC50/IC50” value was found to be 3.7. Besides, in [5], the CC50 at 48 h is 29.7 µM.
In the series on dengue virus type 2 [1], `NS(=O)(=O)c1ccc(N/N=C/c2cc(C(=O)NCCCc3ccccc3)c3ccccc3n2)cc1` showed an inhibition of 20.6%. Besides, in [2], the concentration for half-maximal inhibition (IC50) is above 100 µM.

One may read the inhibition as the percentage by which the read-out fell short of the control. One may read the IC50 as the midpoint of a concentration-inhibition curve. By CC50 is commonly meant the concentration at which the toxic effect on the cells reaches its halfway point. Low readings indicate greater toxicity to the cells, high ones lower toxicity to the cells.
